In ChEMBL document CHEMBL1128719, “The synthesis, structure-activity, and structure-side effect relationships of a series of 8-alkoxy- and 5-amino-8-alkoxyquinolone antibacterial agents” (J Med Chem, 1995):
≈ marks a conversion by molar mass, not a printed value.

Experiments:
[1] = test system: Bacteroides fragilis; experiment: In vitro antibacterial activity against Bacteroides fragilis BFA; format: functional
In short: (§1)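 Microtitration (microdilution) MIC determination in μg/mL against a panel of Gram-positive, Gram-negative and anaerobic organisms. Values come from duplicate or triplicate experiments and are stated accurate to ±50%.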

[2] = test system: Clostridioides difficile; experiment: In vitro antibacterial activity was tested for Clostridium diff CD1-1; format: functional
[3] = test system: Clostridium perfringens; experiment: In vitro antibacterial activity against Clostridium perfringens CP 3-1; format: functional
[4] = test system: Escherichia coli; experiment: In vitro antibacterial activity was tested for Escherichia coli H560; format: functional; in short: as §1
[5] = test system: Escherichia coli; experiment: In vitro antibacterial activity was tested for Escherichia coli Vogel; format: functional; in short: as §1
[6] = test system: Enterobacter cloacae; experiment: In vitro antibacterial activity was tested for Enterobacter cloacae HA2646; format: functional
[7] = test system: Klebsiella pneumoniae; experiment: In vitro antibacterial activity was tested for Klebsiella pneumoniae MGH-2; format: functional; in short: as §1
[8] = species: Mus musculus; experiment: (§2) Phototoxic skin reaction in depilated female CD-1 mice; format: toxicity, organism-based; details: in vivo
In short: (§3)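 Female CD-1 mice, depilated, given a single oral or subcutaneous dose. UVA (320–400 nm) exposure for 3 h, starting 1 h post-dose. Initial doses were 30, 100 and 300 mg/kg. PTD50 (dose giving phototoxic skin reaction in 50% of mice) derived by probit method. First day of positive reaction and no-effect dose taken from raw data.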

[9] = species: Mus musculus; experiment: as §2; format: functional; in short: as §3
[10] = test system: Peptoniphilus asaccharolyticus; experiment: In vitro antibacterial activity was tested for Pepto asac PA 3-1; format: functional; in short: as §1
[11] = test system: Providencia rettgeri; experiment: In vitro antibacterial activity was tested for Providencia rettgeri H1771; format: functional; in short: as §1
[12] = test system: Pseudomonas aeruginosa; experiment: In vitro antibacterial activity was tested for Pseudomonas aeruginosa UI-18; format: functional; in short: as §1
[13] = test system: Staphylococcus aureus; experiment: In vitro antibacterial activity was tested for Staphylococcus aureus H228; format: functional; in short: as §1
[14] = test system: Staphylococcus aureus; experiment: In vitro antibacterial activity was tested for Staphylococcus aureus UC-76; format: functional; in short: as §1
[15] = test system: Streptococcus pneumoniae; experiment: In vitro antibacterial activity was tested for Streptococcus pneumoniae SV-1; format: functional; in short: as §1
[16] = test system: Streptococcus pyogenes; experiment: In vitro antibacterial activity was tested for Streptococcus pyogenes C203; format: functional; in short: as §1
[17] = test system: Enterococcus faecalis; experiment: In vitro antibacterial activity was tested for Streptococcus faecalis MGH-2; format: functional; in short: as §1
[18] = test system: Cutibacterium acnes; experiment: In vitro antibacterial activity was tested for Propion acnes PA5-1; format: functional; in short: as §1
[19] = test system: V79; experiment: Clonogenic cytotoxicity against Chinese hamster V-79 cells; format: functional, cell-based; details: Cricetulus griseus
In short: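 Chinese hamster V-79 cells grown overnight, then exposed to drug 3 h at 37 °C; drug medium replaced with fresh medium, cells incubated 5 days and scored for colony formation. IC50 (μg/mL) taken as concentration inhibiting colony formation by 50% versus control.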

Structure (SMILES) | MIC [1] [µg/mL] | MIC [2] [µg/mL] | MIC [3] [µg/mL] | MIC [4] [µg/mL] | MIC [5] [µg/mL] | MIC [6] [µg/mL] | MIC [7] [µg/mL] | PTD50 [8] [mg] | No effect dose [9] [mg] | MIC [10] [µg/mL] | MIC [11] [µg/mL] | MIC [12] [µg/mL] | MIC [13] [µg/mL] | MIC [14] [µg/mL] | MIC [15] [µg/mL] | MIC [16] [µg/mL] | MIC [17] [µg/mL] | MIC [18] [µg/mL] | IC50 [19] [µg/mL]
NC1CCN(c2cc3c(cc2F)c(=O)c(C(=O)O)cn3C2CC2)C1 (stereo not drawn) | 1.6 (≈ 4.83 µM) | 12.5 (≈ 37.7 µM) | 0.1 (≈ 0.302 µM) | 0.05 (≈ 0.151 µM) | 0.025 (≈ 0.0754 µM) | 0.025 (≈ 0.0754 µM) | 0.1 (≈ 0.302 µM) | > 300 | 300 | 1.6 (≈ 4.83 µM) | 0.1 (≈ 0.302 µM) | 0.1 (≈ 0.302 µM) | 0.025 (≈ 0.0754 µM) | 0.1 (≈ 0.302 µM) | 0.1 (≈ 0.302 µM) | 0.006 (≈ 0.0181 µM) | 0.05 (≈ 0.151 µM) | 1.6 (≈ 4.83 µM) | –
NCC1CCCN(c2c(F)c(N)c3c(=O)c(C(=O)O)cn(C4CC4)c3c2F)C1 (stereo not drawn) | – | – | – | 0.025 (≈ 0.0637 µM) | 0.05 (≈ 0.127 µM) | 0.05 (≈ 0.127 µM) | 0.1 (≈ 0.255 µM) | – | – | – | 0.2 (≈ 0.51 µM) | 0.8 (≈ 2.04 µM) | 0.025 (≈ 0.0637 µM) | 0.003 (≈ 0.00765 µM) | 0.003 (≈ 0.00765 µM) | 0.13 (≈ 0.331 µM) | 0.013 (≈ 0.0331 µM) | – | 38 (≈ 96.8 µM)
NCC1CCCN(c2nc3c(cc2F)c(=O)c(C(=O)O)cn3C2CC2)C1 (stereo not drawn) | – | – | – | 0.4 (≈ 1.11 µM) | 0.4 (≈ 1.11 µM) | 0.4 (≈ 1.11 µM) | 0.8 (≈ 2.22 µM) | – | – | – | 1.6 (≈ 4.44 µM) | 6.3 (≈ 17.5 µM) | 1.6 (≈ 4.44 µM) | 0.2 (≈ 0.555 µM) | 0.2 (≈ 0.555 µM) | 0.2 (≈ 0.555 µM) | 0.4 (≈ 1.11 µM) | – | 290 (≈ 805 µM)
COc1c(N2CCC(N)C2)c(F)cc2c(=O)c(C(=O)O)cn(C3CC3)c12 (stereo not drawn) | 0.2 (≈ 0.553 µM) | 0.4 (≈ 1.11 µM) | 0.1 (≈ 0.277 µM) | 0.013 (≈ 0.036 µM) | 0.025 (≈ 0.0692 µM) | 0.025 (≈ 0.0692 µM) | 0.05 (≈ 0.138 µM) | > 100 | 100 | 0.8 (≈ 2.21 µM) | 0.1 (≈ 0.277 µM) | 0.4 (≈ 1.11 µM) | 0.05 (≈ 0.138 µM) | 0.013 (≈ 0.036 µM) | 0.025 (≈ 0.0692 µM) | 0.025 (≈ 0.0692 µM) | 0.05 (≈ 0.138 µM) | 0.4 (≈ 1.11 µM) | –
NC1CCN(c2c(F)cc3c(=O)c(C(=O)O)cn(C4CC4)c3c2Cl)C1 (stereo not drawn) [CLINAFLOXACIN] | 0.1 (≈ 0.273 µM) | 0.4 (≈ 1.09 µM) | 0.1 (≈ 0.273 µM) | 0.006 (≈ 0.0164 µM) | 0.013 (≈ 0.0355 µM) | 0.025 (≈ 0.0683 µM) | 0.025 (≈ 0.0683 µM) | 23 | 18 | 0.4 (≈ 1.09 µM) | 0.025 (≈ 0.0683 µM) | 0.05 (≈ 0.137 µM) | 0.05 (≈ 0.137 µM) | 0.013 (≈ 0.0355 µM) | 0.05 (≈ 0.137 µM) | 0.05 (≈ 0.137 µM) | 0.05 (≈ 0.137 µM) | 0.2 (≈ 0.547 µM) | –
